Reference: ChEMBL document CHEMBL1149489, “Synthesis and biological evaluation of benzamides and benzamidines as selective inhibitors of VEGFR tyrosine kinases” (Bioorg Med Chem Lett, 2006)
Active and inactive are the calls of the source. The rule behind the calls is not given here.

biological target: Epidermal growth factor receptor (Homo sapiens) (UniProt P00533); assay: Inhibition of EGFR at 10 uM
Procedure, shortened: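 ELISA autophosphorylation-type assay. Wells were coated overnight at 4 °C with 50 µg/ml poly(Glu:Tyr, 4:1) in PBS. The kinase reaction ran 20 min in 50 mM HEPES, 125 mM NaCl, 10 mM MgCl2, pH 7.4, with 100 µM ATP and compound at 10 µM. Phosphotyrosine was detected with HRP anti-phosphotyrosine antibody and TMB, acid-stopped, and read at A450.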

Sequence of Epidermal growth factor receptor (Homo sapiens) (P00533 whole entry): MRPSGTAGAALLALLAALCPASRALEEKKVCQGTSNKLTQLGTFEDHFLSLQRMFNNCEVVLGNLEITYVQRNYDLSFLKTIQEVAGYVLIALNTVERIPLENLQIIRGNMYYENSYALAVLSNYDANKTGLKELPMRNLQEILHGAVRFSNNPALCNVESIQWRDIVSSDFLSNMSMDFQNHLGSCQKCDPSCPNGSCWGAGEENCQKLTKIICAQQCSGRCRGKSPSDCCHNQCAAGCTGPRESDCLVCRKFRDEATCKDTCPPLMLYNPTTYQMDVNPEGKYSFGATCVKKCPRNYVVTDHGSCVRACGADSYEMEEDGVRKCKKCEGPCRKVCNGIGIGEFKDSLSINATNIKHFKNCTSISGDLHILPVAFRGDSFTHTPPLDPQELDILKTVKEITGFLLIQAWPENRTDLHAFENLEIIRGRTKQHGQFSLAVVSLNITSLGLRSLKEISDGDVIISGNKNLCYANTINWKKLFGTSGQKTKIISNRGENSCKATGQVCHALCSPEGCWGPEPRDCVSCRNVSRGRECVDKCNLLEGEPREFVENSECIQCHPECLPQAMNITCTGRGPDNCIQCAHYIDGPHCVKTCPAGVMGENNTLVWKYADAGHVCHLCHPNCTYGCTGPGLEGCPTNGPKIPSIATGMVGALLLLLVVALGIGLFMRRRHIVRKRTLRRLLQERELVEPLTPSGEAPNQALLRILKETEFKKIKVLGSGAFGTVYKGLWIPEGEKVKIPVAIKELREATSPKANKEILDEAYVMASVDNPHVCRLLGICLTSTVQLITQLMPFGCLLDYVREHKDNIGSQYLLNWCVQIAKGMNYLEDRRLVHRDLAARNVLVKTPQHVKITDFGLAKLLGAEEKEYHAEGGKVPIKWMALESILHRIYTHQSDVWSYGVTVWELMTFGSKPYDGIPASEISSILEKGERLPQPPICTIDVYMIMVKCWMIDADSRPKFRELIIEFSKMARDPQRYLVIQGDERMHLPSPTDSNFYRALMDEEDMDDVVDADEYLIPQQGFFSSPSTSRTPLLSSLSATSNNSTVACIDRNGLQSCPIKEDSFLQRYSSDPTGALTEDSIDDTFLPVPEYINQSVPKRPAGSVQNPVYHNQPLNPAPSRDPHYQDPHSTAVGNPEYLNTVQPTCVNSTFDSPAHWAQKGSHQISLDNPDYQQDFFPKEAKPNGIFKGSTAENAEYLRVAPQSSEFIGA

Activity, inactive:
COc1cc(NCc2ccncc2)c(C(=N)Nc2ccccc2Cl)cc1OC
N=C(Nc1ccccc1Cl)c1ccccc1OCc1ccncc1
COc1cc(OCc2ccncc2)c(C(=O)Nc2ncccn2)cc1OC
N=C(Nc1ccccc1C(F)(F)F)c1ccccc1OCc1ccncc1
O=C(Nc1ncccn1)c1ccccc1NCc1ccncc1
COc1cc(OCc2ccncc2)c(C(=N)Nc2ccccc2C(F)(F)F)cc1OC
COc1cc(NCc2ccncc2)c(C(=O)Nc2ncccn2)cc1OC
COc1cc(OCc2ccncc2)c(C(=N)Nc2ccccc2Cl)cc1OC
COc1cc(OCc2ccncc2)c(C(=O)Nc2ccc(Cl)cc2)cc1OC
COc1cc(NCc2ccncc2)c(C(=O)Nc2cnccn2)cc1OC
N=C(Nc1ccccc1Cl)c1ccccc1NCc1ccncc1
COc1cc(OCc2ccncc2)c(C(=O)Nc2cnccn2)cc1OC
N=C(Nc1ccc(Cl)cc1)c1ccccc1NCc1ccncc1
O=C(Nc1cnccn1)c1ccccc1NCc1ccncc1
O=C(Nc1ccccc1Cl)c1ccccc1OCc1ccncc1
O=C(Nc1ccccn1)c1ccccc1NCc1ccncc1
N=C(Nc1ccc(Cl)cc1)c1ccccc1OCc1ccncc1
COc1cc(NCc2ccncc2)c(C(=N)Nc2ccccc2C(F)(F)F)cc1OC
N=C(Nc1ccccc1C(F)(F)F)c1ccccc1NCc1ccncc1
O=C(Nc1ccccc1C(F)(F)F)c1ccccc1OCc1ccncc1
COc1cc(OCc2ccncc2)c(C(=O)Nc2ccccc2Cl)cc1OC
COc1cc(NCc2ccncc2)c(C(=N)Nc2ccc(Cl)cc2)cc1OC
COc1cc(NCc2ccncc2)c(C(=O)Nc2ccccn2)cc1OC
COc1cc(OCc2ccncc2)c(C(=O)Nc2ccccn2)cc1OC
COc1cc(OCc2ccncc2)c(C(=N)Nc2ccc(Cl)cc2)cc1OC
COc1cc(OCc2ccncc2)c(C(=O)Nc2ccccc2C(F)(F)F)cc1OC
